How the values were obtained:
Histamine H3 receptor [1] = biological target: Histamine H3 receptor (Homo sapiens, UniProt Q9Y5N1); experiment: In vitro binding affinity for human histamine H3 receptor using [3H]N-alpha-methylhistamine
In short: (§1)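 Radioligand binding used membranes from cells transfected with cloned human or rat H3 receptors.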

[2] = Terminal half life upon i.v. dose of 1 mg/kg in rats; format: ADME, organism-based; parameters: dose 1 mg/kg, route intravenous; conditions: rat, in vivo, iv
[3] = Area under plasma concentration curve of the compound upon i.v. dose of 1 mg/kg in rats; format: ADME, organism-based; parameters: dose 1 mg/kg, route intravenous; conditions: rat, in vivo, iv
[4] = Area under plasma concentration curve of the compound upon p.o. dose of 1 mg/kg in rats; format: ADME, organism-based; parameters: dose 1 mg/kg, route oral; conditions: rat, in vivo, po
[5] = Plasma clearance upon i.v. dose of 1 mg/kg in rats; format: ADME, organism-based; parameters: dose 1 mg/kg, route intravenous; conditions: rat, iv
[6] = Oral bioavailability in rat (dose 1 mg/kg); format: ADME, organism-based; conditions: in vivo
Histamine H3 receptor [7] = biological target: Histamine H3 receptor (Rattus norvegicus, UniProt Q9QYN8); experiment: In vitro binding affinity for rat histamine H3 receptor using [3H]N-alpha-methylhistamine; in short: as §1
[8] = Maximum plasma concentration upon p.o. dose of 1 mg/kg in rats; format: ADME, organism-based; parameters: dose 1 mg/kg, route oral; conditions: rat, po
[9] = Terminal half life upon p.o. dose of 1 mg/kg in rats; format: ADME, organism-based; parameters: dose 1 mg/kg, route oral; conditions: rat, in vivo, po

Sequence of Histamine H3 receptor (Homo sapiens, UniProt Q9Y5N1) (Q9Y5N1 whole entry): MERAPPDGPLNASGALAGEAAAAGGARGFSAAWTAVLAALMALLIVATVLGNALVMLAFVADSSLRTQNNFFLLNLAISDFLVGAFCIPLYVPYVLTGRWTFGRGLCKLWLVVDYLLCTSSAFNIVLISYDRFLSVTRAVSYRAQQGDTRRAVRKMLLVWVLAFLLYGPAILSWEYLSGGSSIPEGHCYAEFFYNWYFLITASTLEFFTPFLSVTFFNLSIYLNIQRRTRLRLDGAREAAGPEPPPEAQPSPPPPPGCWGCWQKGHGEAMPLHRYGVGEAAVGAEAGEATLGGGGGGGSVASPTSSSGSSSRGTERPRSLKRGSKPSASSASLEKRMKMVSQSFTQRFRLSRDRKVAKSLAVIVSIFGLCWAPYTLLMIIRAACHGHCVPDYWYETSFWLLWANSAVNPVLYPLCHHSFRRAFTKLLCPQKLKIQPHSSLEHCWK
Sequence of Histamine H3 receptor (Rattus norvegicus, UniProt Q9QYN8) (Q9QYN8 whole entry): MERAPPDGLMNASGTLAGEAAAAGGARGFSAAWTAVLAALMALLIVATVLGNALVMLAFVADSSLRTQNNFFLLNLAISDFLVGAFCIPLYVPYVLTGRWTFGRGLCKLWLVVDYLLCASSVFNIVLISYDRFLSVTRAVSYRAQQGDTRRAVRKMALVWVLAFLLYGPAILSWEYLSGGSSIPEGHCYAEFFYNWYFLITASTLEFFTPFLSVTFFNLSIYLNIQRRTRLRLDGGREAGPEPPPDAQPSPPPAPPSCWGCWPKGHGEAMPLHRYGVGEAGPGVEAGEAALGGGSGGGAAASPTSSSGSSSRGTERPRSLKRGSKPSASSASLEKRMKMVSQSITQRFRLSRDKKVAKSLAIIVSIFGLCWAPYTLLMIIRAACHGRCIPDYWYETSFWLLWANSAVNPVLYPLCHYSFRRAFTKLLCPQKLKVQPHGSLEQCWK

Row | SMILES | Ki (Histamine H3 receptor [1]) [nM] | Ki (Histamine H3 receptor [7]) [nM] | further results
1 | C[C@@H]1CCCN1CCc1cc2cc(CNc3ccc([N+](=O)[O-])cc3)ccc2o1 | 0.74 | 2.12 | –
2 | C[C@@H]1CCCN1CCc1cc2cc(CNc3ccc(C#N)cn3)ccc2o1 | 0.34 | 1.42 | –
3 | Cc1ccc(C#N)c(Nc2ccc3oc(CCN4CCC[C@H]4C)cc3c2)n1 | 2.98 | 17.9 | –
4 | C[C@@H]1CCCN1CCc1cc2cc(CNc3nccnc3C#N)ccc2o1 | 1.04 | 3.96 | –
5 | C[C@@H]1CCCN1CCc1cc2cc(CNc3ncc([N+](=O)[O-])cc3[N+](=O)[O-])ccc2o1 | 0.71 | 2.88 | –
6 | CCc1cnc(Nc2ccc3oc(CCN4CCC[C@H]4C)cc3c2)nc1 | 0.62 | 2.51 | Cmax [8]: 16.2 ng/mL; half-life [2]: 222 min; AUC [3]: 355 ng·h/mL; AUC [4]: 103 ng·h/mL; clearance [5]: 47 mL/min/kg; bioavailability [6]: 29%; half-life [9]: 288 min
7 | C[C@@H]1CCCN1CCc1cc2cc(CNc3ccc(C(=O)C(F)(F)F)cc3)ccc2o1 | 0.74 | 2.36 | –
8 | C[C@@H]1CCCN1CCc1cc2cc(CNc3ncc(Br)cn3)ccc2o1 | 1.22 | 4.02 | –
9 | CCc1cnc(NCc2ccc3oc(CCN4CCC[C@H]4C)cc3c2)nc1 | 0.33 | 0.58 | Cmax [8]: 7.1 ng/mL; half-life [2]: 102 min; AUC [3]: 210 ng·h/mL; AUC [4]: 18.9 ng·h/mL; clearance [5]: 79.8 mL/min/kg; bioavailability [6]: 9%
10 | C[C@@H]1CCCN1CCc1cc2cc(Nc3ccc(C(F)(F)F)cn3)ccc2o1 | 0.54 | 2.76 | –
11 | C[C@@H]1CCCN1CCc1cc2cc(CNc3ncccn3)ccc2o1 | 0.84 | 3.27 | Cmax [8]: 34.5 ng/mL; half-life [2]: 60 min; AUC [3]: 350 ng·h/mL; AUC [4]: 72.1 ng·h/mL; clearance [5]: 47.7 mL/min/kg; bioavailability [6]: 20.6%; half-life [9]: 102 min
12 | C[C@@H]1CCCN1CCc1cc2cc(CNc3ncccc3C#N)ccc2o1 | 0.74 | 1.92 | –
13 | C[C@@H]1CCCN1CCc1cc2cc(-c3ccc(C#N)cc3)ccc2o1 | – | – | Cmax [8]: 39.6 ng/mL; half-life [2]: 342 min; AUC [3]: 667 ng·h/mL; AUC [4]: 426 ng·h/mL; clearance [5]: 25.7 mL/min/kg; bioavailability [6]: 61.8%; half-life [9]: 402 min
14 | C[C@@H]1CCCN1CCc1cc2cc(CNc3ncccc3[N+](=O)[O-])ccc2o1 | 0.43 | 2.71 | –
15 | C[C@@H]1CCCN1CCc1cc2cc(CNc3cccc(C#N)c3)ccc2o1 | 0.4 | 1.18 | –
16 | C[C@@H]1CCCN1CCc1cc2cc(CNc3cncnc3)ccc2o1 | 0.69 | 2.51 | –

Continued, in another order:

Row | Ki (Histamine H3 receptor [1]) [nM] | Ki (Histamine H3 receptor [7]) [nM] | SMILES | further results
17 | 0.08 | 0.27 | C[C@@H]1CCCN1CCc1cc2cc(Nc3cncnc3)ccc2o1 | half-life [2]: 18 min; AUC [3]: 35.9 ng·h/mL; AUC [4]: 0 ng·h/mL; clearance [5]: 475 mL/min/kg; bioavailability [6]: 0%
18 | 0.13 | 0.4 | C[C@@H]1CCCN1CCc1cc2cc(CNc3cc(C#N)nc(C#N)c3)ccc2o1 | –
19 | 0.05 | 0.11 | C[C@@H]1CCCN1CCc1cc2cc(Nc3ccc([N+](=O)[O-])cn3)ccc2o1 | –
20 | 0.31 | 0.87 | C[C@@H]1CCCN1CCc1cc2cc(CNc3ccccc3[N+](=O)[O-])ccc2o1 | –
21 | 0.29 | 1.47 | C[C@@H]1CCCN1CCc1cc2cc(Nc3cccc(C#N)c3)ccc2o1 | –
22 | 0.29 | 0.8 | C[C@@H]1CCCN1CCc1cc2cc(CNc3cnccn3)ccc2o1 | –
23 | 0.27 | 1.35 | C[C@@H]1CCCN1CCc1cc2cc(Nc3ccc(C#N)cc3)ccc2o1 | –
24 | 0.11 | 0.38 | C[C@@H]1CCCN1CCc1cc2cc(Nc3cnccn3)ccc2o1 | –
25 | 0.19 | 0.68 | C[C@@H]1CCCN1CCc1cc2cc(CNc3ncc([N+](=O)[O-])s3)ccc2o1 | –
26 | 0.31 | 1.58 | C[C@@H]1CCCN1CCc1cc2cc(CNc3ccc(Cl)nn3)ccc2o1 | –
27 | 0.22 | 0.87 | C[C@@H]1CCCN1CCc1cc2cc(Nc3ccccc3[N+](=O)[O-])ccc2o1 | –
28 | 0.14 | 0.35 | C[C@@H]1CCCN1CCc1cc2cc(Nc3ncccc3[N+](=O)[O-])ccc2o1 | –
29 | 0.3 | 1.19 | C[C@@H]1CCCN1CCc1cc2cc(CNc3ccc([N+](=O)[O-])cn3)ccc2o1 | –
30 | 0.31 | 2.01 | C[C@@H]1CCCN1CCc1cc2cc(Nc3ncccn3)ccc2o1 | –
